From paper PMC2151501 (The Journal of General Physiology, 2006)
Entries after “also recorded” stand apart in the source; their conditions may differ. No end group written: not given here.

What was measured:
[1] = molecular target: hNav1.5-CW/F1760K mutant Na+ channels (Homo sapiens, UniProt Q14524, A410W/F1760K/L409C); details: ref Wang and Wang, cited from earlier work
[2] = system: voltage-gated Na+ channels; details: ref Catterall, 1980; Wang and Wang, 2003; Strichartz, et al., 1987; cited from earlier work
[3] = molecular target: T1, inactivation-deficient hNav1.5-CW mutant Na+ channels (Homo sapiens, UniProt Q14524, A410W/L409C); test: On and off rates of β4_154–167 binding at 50 mV; format: cell-based
Outline: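 HEK293t cells transiently co-expressing inactivation-deficient hNav1.5-CW with rat β1, whole-cell clamp at 22–24°C, holding −140 mV. Peptide was included in the pipette solution (NaF/NaCl/EGTA/HEPES, pH 7.2) at 25–250 μM. The time-dependent block at 50 mV was fitted single-exponentially. 1/τ was plotted against concentration and fitted by linear regression: slope gave kon, intercept gave koff; n = 5.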

[4] = molecular target: T2, hNav1.5-CW inactivation-deficient mutant Na+ channels (Homo sapiens, UniProt Q14524, A410W/L409C); test: Use-dependent block during repetitive pulses; format: cell-based; details: for use-dependent block of peak currents, 20 ms pulses: β4_154–167 n = 6, acetyl-KIFMK-amide n = 5
[5] = system: Shaker K+ channels; details: 50 mV, ref Murrell-Lagnado and Aldrich, 1993; cited from earlier work
[6] = molecular target: T3, inactivation-deficient hNav1.5-L409C/A410W (hNav1.5-CW) Na+ channels (Homo sapiens, UniProt Q14524, A410W/L409C); format: cell-based; details: intracellular peptide, 50 mV; 25–250 μM for β4_154–167
Outline: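 Transiently transfected HEK293t cells (calcium phosphate; CD8 bead selection; used 1–4 d) expressing hNav1.5-L409C/A410W with rat β1. Peptide at 25–250 μM was dialysed via the pipette. Whole-cell currents were recorded at 50 mV from −140 mV holding, at 22–24°C. Decay was fitted with a single exponential. Steady-state block was taken ∼30 min after break-in.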

[7] = molecular target: T1, inactivation-deficient hNav1.5-CW mutant Na+ channels; test: Resurgent Na+ currents near the activation threshold; format: cell-based; details: 2 mM in pipette, −80 to −20 mV, five cells
Outline: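 Whole-cell recording at room temperature (22–24°C) from transfected HEK293t cells expressing hNav1.5-CW plus rat β1, with 2 mM acetyl-peptide in the internal solution. After the test pulse, tail currents were recorded at −80 to −20 mV in 20-mV steps. Bath: 65 mM NaCl, 85 mM choline Cl, 2 mM CaCl2, 10 mM HEPES, pH 7.4. Five cells.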

[8] = molecular target: T2, hNav1.5-CW inactivation-deficient mutant Na+ channels; test: Unblocking upon repolarization, two-pulse protocol; format: cell-based; details: 2 mM in pipette
Outline: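 Whole-cell hNav1.5-CW currents were recorded in HEK293t cells at room temperature with 2 mM peptide in the pipette. A two-pulse protocol with a 10-ms interpulse interval was used. Peak current amplitude at the second pulse was compared with that at the first.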

[9] = system: BTX-modified wild-type hNav1.5 Na+ channels; test: Time-dependent block of BTX-modified wild-type Na+ currents; format: cell-based; details: 4 μM BTX; acetyl-KIFMK-amide 2 mM, β4_154–167 1 mM, after 2,000 pulses
Outline: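 Channels were modified by 4 μM BTX (final, from 0.5 mM DMSO stock) in the pipette, which also held either 2 mM acetyl-KIFMK-amide or 1 mM peptide. Cells were held at −140 mV and depolarized to 50 mV. The maintained-to-peak current ratio at 50 mV was measured. Five to six cells.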

[10] = molecular target: T3, inactivation-deficient hNav1.5-L409C/A410W (hNav1.5-CW) Na+ channels; details: ref Eaholtz et al., 1994; Tang et al., 1996; Wang and Wang, 2005; cited from earlier work
[11] = system: inactivation-deficient rNav1.2 Na+ channels; details: ref Eaholtz et al., 1994; Tang et al., 1996; Wang and Wang, 2005; cited from earlier work
[12] = system: Na+ channels in dissociated neurons; details: ref Grieco and Raman, 2004; cited from earlier work
[13] = 2 mM in pipette, 50 mV/20 ms at 1 Hz

## Batrachotoxin [BTX]
[1]; 2003
  sensitivity of hNav1.5-CW/F1760K to BTX (in words): BTX-resistant
[2]
  effect of BTX on voltage-gated Na+ channels (in words): eliminates the fast inactivation of voltage-gated Na^+ channels

## KKLITFILKKTREK [β4_154–167]
[3]; read-out: off rate (koff) of binding
  koff: 49.1 s⁻¹
[3]; read-out: on rate (kon) of binding
  kon: 1.01e+07 M⁻¹ s⁻¹
[4]; [13]
  use-dependent block of peak currents, 20 ms pulses: 2.9 ± 1.6%

## ShB peptide: the first 20 amino acids on the NH2 terminus of the Shaker channel (MAAVAGLYGLGEDRQHRKKQ; UniProt P08510 1-20, looked up, fragment)
[5]
  koff: 13.8 s⁻¹

## acetyl-KIFMK-amide
[6]
  time-dependent block of inactivation-deficient Na+ currents (in words): restored the fast inactivation phenotype in hNav1.5 inactivation-deficient Na^+ channels
[7]
  resurgent tail currents near activation threshold (in words), acetyl-KIFMK-amide: elicited robust resurgent currents
[4]; [13]
  additional use-dependent block on outward peak and inward tail currents: ~65%
  tail current decay relative to β4_154–167: four times faster
  use-dependent block of peak currents, 20 ms pulses: 62.4 ± 3.1%
[4]; 2 mM in pipette, repetitive pulses, 3 ms, n = 5
  use-dependent block, 3 ms pulses: 28.5 ± 0.4%
[4]; 50 mV for 1 ms at 1 Hz, n = 5
  fitted τ of use-dependent block, 1 ms pulses: 27.1 pulses
  use-dependent block, 1 ms pulses: 15.5 ± 0.4%
[4]; repetitive pulses, 3 ms, n = 5
  fitted τ of use-dependent block, 3 ms pulses: 14.5 pulses
[8]; short test pulse, n = 6
  tail current decay τ, short test pulse: 0.23 ± 0.02 ms
[8]; −140 mV, two-pulse protocol, 10-ms interval, six cells
  unblocking upon repolarization (in words): also occurred rapidly
[9]
  block of BTX-modified open Na+ channels (in words): resistant to β4_154–167 and acetyl-KIFMK-amide block; also recorded: little time-dependent block was found
[10]
  restoration of fast inactivation, inactivation-deficient hNav1.5 (in words): can restore fast inactivation
[1]; hNav1.5-F1760K, 2005
  effect of hNav1.5-F1760K on time-dependent block (in words): hinders its time-dependent block
  effect of hNav1.5-F1760K on use-dependent block (in words): abolishes the use-dependent block
[11]
  restoration of fast inactivation, rNav1.2 (in words): can restore fast inactivation

## β-pompilidotoxin
[12]
  effect on fast inactivation gating (in words): slowed the fast inactivation gating considerably
